High-throughput results (PubChem BioAssay)
An excerpt weighted towards active compounds, which were near 0.77% of everything screened.
hIAP inh: human IAP inhibition; P09923; purified IAP, CDP-Star luminescence, 30 min; inhibition, % at 10 µM; actives 0.12% (n = 330,000);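 active means inhibition reaching a set limit with compound at 10 µM in the primary screen, cut at about 35% in these data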
Target sequence (P09923 whole entry, looked up): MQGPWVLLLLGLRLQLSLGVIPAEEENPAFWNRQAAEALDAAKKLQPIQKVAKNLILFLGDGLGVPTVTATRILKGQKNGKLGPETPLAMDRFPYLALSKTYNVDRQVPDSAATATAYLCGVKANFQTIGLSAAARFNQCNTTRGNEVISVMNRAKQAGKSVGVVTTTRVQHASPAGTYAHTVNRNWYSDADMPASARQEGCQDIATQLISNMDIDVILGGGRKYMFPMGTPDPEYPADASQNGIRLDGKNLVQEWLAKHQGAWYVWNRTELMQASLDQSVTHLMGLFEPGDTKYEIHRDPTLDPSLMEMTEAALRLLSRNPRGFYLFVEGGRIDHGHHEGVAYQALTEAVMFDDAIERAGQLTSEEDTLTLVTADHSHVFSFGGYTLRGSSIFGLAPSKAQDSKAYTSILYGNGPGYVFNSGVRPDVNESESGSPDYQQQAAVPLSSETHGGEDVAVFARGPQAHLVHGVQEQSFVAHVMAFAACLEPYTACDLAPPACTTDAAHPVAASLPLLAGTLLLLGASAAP
mIAP activ: mouse IAP activation | muIAP, CDP-Star luminescence, 30 min; active compounds read high; 1 = vehicle-only enzyme signal, 0 = enzyme-free wells | activation factor at 10 µM | actives 0.24% (n = 330,000);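 active means activation factor of at least 2 at 20 µM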
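also added = chemiluminescent substrate CDP-Star | test system = mouse IAP enzyme | signal = chemiluminescence readout | compound = DMSO-dissolved test compounds | incubation = 30 min at room temperature | benchmarks = DMSO wells, no-enzyme wells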
bIAP activator: intestinal alkaline phosphatase (bovine) activation; actives 0.17% (n = 200,000); activation factor at 20 µM; AID 1016; purified bovine IAP, CDP-star luminescence, 30 min; active compounds read high; fold of DMSO-control signal, blank-subtracted;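 active means activation factor of 2 or more at 20 µM, a signal rise over negative controls twice the positive control's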
mIAP block: mouse IAP inhibition | purified mouse IAP, CDP-Star luminescence, 30 min | inhibition, % at 10 µM | actives 0.2% (n = 330,000) | AID 2806;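 active means inhibition of at least 40% at 10 µM in the primary screen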
bIAP inh: intestinal alkaline phosphatase (bovine) inhibition. purified bovine IAP, CDP-star luminescence, 30 min. 190,000 tested, under 10 active. inhibition, % at 20 µM;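 active means over 50% inhibition of intestinal alkaline phosphatase at 20 µM in the single-dose screen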
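System: Purified bovine intestinal alkaline phosphatase (IAP) enzyme | Input: IAP diluted 1/65,000,000 in the well | Also added: CDP-star chemiluminescent phosphatase substrate, 30 µM final | Dosing: 20 µM single dose | Times: Enzyme reaction for 30 min at room temperature | Detection: Luminescence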
hIAP act: human IAP activation; actives 0.16% (n = 330,000); purified human IAP, CDP-Star luminescence, 30 min; active compounds read high; 1 = vehicle-only enzyme, 0 = enzyme-free background; P09923; AID 2524; activation factor at 10 µM;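 active means activation factor of the enzyme at least 2-fold when tested at 20 µM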
Of the large screens only hits and unclear results are named; the others gave an inactive call.

S=C(NCc1ccccc1)NCc1cccc(CNC(=S)NCc2ccccc2)c1	mIAP activ 2.4
COc1ccc(CCNC(=O)c2cc(-c3ccccc3O)n[nH]2)cc1OC	bIAP activator 2
CC(C)CNS(=O)(=O)c1ccc(NC(=O)Cn2nc(-c3ccc(F)cc3)ccc2=O)cc1	hIAP act 2.8
CCCCN(CCCC)CP(=O)(c1ccccc1)c1ccccc1	none
C[C@H](CO)N1C[C@H](C)[C@@H](CN(C)S(=O)(=O)c2cccs2)Oc2ccc(NC(=O)Nc3ccc4c(c3)OCO4)cc2C1=O	mIAP activ 2.2 (no result: bIAP activator, bIAP inh)
CC(=O)NNc1ncnc2c1cnn2-c1ccc(C)cc1	hIAP act 3.1
CSc1ccccc1NC(=O)Nc1cccc(Cl)c1	mIAP activ 2.1
C#CCOCCOCCOCCNc1nc(N2CCN(C(=O)CCCCCCCCCCNC(=O)[C@@H](CCSC)n3cc(CCO)nn3)CC2)nc(N2CCN(C(=O)CCCCCCCCCCNC(=O)[C@@H]([C@H](C)O)n3cc(C)nn3)CC2)n1	none (no result: bIAP activator, bIAP inh)
CC[C@@]1(C(=O)OC)N[C@H](CN(C)C(=O)COC)[C@@H]2C(=O)N(C)C(=O)[C@@H]21	none (no result: bIAP activator, bIAP inh)
CCOC(=O)NC(=O)CSc1nnc(C2CC2)n1Cc1ccco1	none
CC(/C=C/c1ccccc1)=N\Nc1nc2c(c(=O)[nH]c(=O)n2C)n1CCO	none (no result: bIAP activator, bIAP inh)
COc1ccc(S(=O)(=O)N2CCNCC2)cc1	none (no result: bIAP activator, bIAP inh)
C=C(C)c1cccc(C(C)(C)NC(=O)NCCCn2ccnc2)c1	bIAP activator 2.3
CCOc1ccc(S(=O)(=O)N2CCN(C(=O)c3cc(C4CC4)nn3-c3ccccc3)CC2)cc1	none (no result: bIAP activator, bIAP inh)
C[C@@H]1NC(=O)c2cc([N+](=O)[O-])cc(I)c2OCC[C@@H](C(=O)NC(CC(=O)O)C(N)=O)NC(=O)[C@H](CC(N)=O)NC1=O (some centres not stated)	mIAP block 44.7
CNS(=O)(=O)c1cccc(C(=O)OCc2cc(Cl)cc3c2OCOC3)c1	none
COc1ccc(Cc2nc3ccc(C(=O)NCc4ncc(C)[nH]4)cc3o2)cc1OC	mIAP block 50 (no result: bIAP activator, bIAP inh)
O=C(NCc1ccccc1)NC1(C(=O)N2CCN(c3ccccc3)CC2)CCCCC1	mIAP activ 2.25, bIAP activator 2.1
C/C(=N\Nc1cccc2cccnc12)c1ccccn1	hIAP act 2.06
CCOc1cc(C2C3=C(CC(C)(C)CC3=O)N(C)C3=C2C(=O)CC(C)(C)C3)ccc1O	none (no result: bIAP activator, bIAP inh)
Cc1nc2cc(NC(=O)Nc3ccc(Br)cc3)ccc2o1	mIAP activ 2
COc1ccc(C=NNc2ccc([N+](=O)[O-])cc2S(=O)(=O)Nc2ccccc2C(=O)O)cc1OC	mIAP block 42 (no result: bIAP activator, bIAP inh)
S=C(NCc1ccc2c(c1)OCO2)Nc1ccc(-c2nc3ccccc3[nH]2)cc1	mIAP activ 2.3
Cc1ccc(SCCNC(=S)Nc2cc(C)cc(C)c2)cc1	mIAP activ 3.3
COc1ccc(C2C(C(=O)Nc3cc(OC)c(OC)c(OC)c3)c3ccccc3C(=O)N2C)cc1 (configuration not stated)	mIAP activ 2, bIAP activator 2.2
CCOC(=O)c1c(N)sc(=S)c2c1CCC2	mIAP block 41.1
COc1ccc(CNC(=S)Nc2ccc(F)c(Cl)c2)cc1	mIAP activ 2.62
O=C(NCc1ccco1)c1sc(=S)n2c1[nH]c(=O)c1ccccc12	mIAP block 40.0
CCOC(=O)N1CCC(NC(=O)c2ccc3c(c2)N(Cc2ccccc2)CCS3)CC1	bIAP activator 2.5
COc1ccc(NC(=O)Nc2ccc3c(c2)N(C)C(=O)CS3)cc1OC	mIAP activ 2.22
O=c1cc(-c2ccc(O)cc2)oc2c(C3OCC(O)C(O)C3O)c(O)c(C3OC(CO)C(O)C(O)C3O)c(O)c12 (configuration not stated)	mIAP block 42.8 (no result: bIAP activator, bIAP inh)
CCc1ccc(-c2nc(CN3CCC(C(=O)NCc4ccccc4OC)CC3)c(C)o2)cc1	bIAP activator 2.6
CNC(=O)Nc1cccc(C(F)(F)F)c1	none
O=C(NCc1n[nH]c(=S)n1-c1ccc(Br)cc1)c1ccc(S(=O)(=O)N2CCCCC2)cc1	none (no result: bIAP activator, bIAP inh)
Cn1c(=O)c2c(nc(N/N=C/c3cccs3)n2C)n(C)c1=O	none (no result: bIAP activator, bIAP inh)
CC1(C)OC(c2ccccc2)=C/C(=C/C=C2C(=O)c3ccccc3C2=O)O1	hIAP inh 49.1
CC(=O)c1cccc(NC(=O)NC2CCCc3ccccc32)c1 (configuration not stated)	none
COc1ccccc1NC(=S)NC1CCCCCCCCCCC1	mIAP activ 2.3 (no result: bIAP activator, bIAP inh)
COC(=O)CCC(=O)N1CCCC(CO)(Cc2ccccc2F)C1 (configuration not stated)	none (no result: bIAP activator, bIAP inh)
CC1CCCN(C(=O)CSc2nnc3ccccn23)C1 (configuration not stated)	none (no result: bIAP activator, bIAP inh)
N#Cc1ccc(NC(=O)Nc2ccc(Cl)cc2)cc1	mIAP activ 2.2
OC1CCC(NC(=S)Nc2ccc(SC(F)F)cc2)CC1 (configuration not stated)	none
O=C(Nc1ccc2c(c1)CCC2)Nc1ccccc1F	mIAP activ 2 (no result: bIAP activator, bIAP inh)
CN(C)S(=O)(=O)c1cccc(NC(=O)c2cccc(N3C(=O)CCC3=O)c2)c1	none (no result: bIAP activator, bIAP inh)
COc1ccc(S(=O)(=O)N(C)C[C@H]2Oc3ccc(NC(=O)Nc4ccc5c(c4)OCO5)cc3C(=O)N([C@H](C)CO)C[C@@H]2C)cc1	mIAP activ 2.3 (no result: bIAP activator, bIAP inh)
Cc1ccc(Nc2nc(/N=C/NO)n[nH]2)cc1C	hIAP act 2.5
CCOc1ccc(NC(=O)CC(c2ccccc2)c2ccc(F)cc2)cc1 (configuration not stated)	mIAP activ 2.17
O=C(O)c1ccc(N=Nc2c(O)[nH]c3ccc(Br)cc23)cc1	none (no result: bIAP activator, bIAP inh)
COc1ccc(Cl)c(N2CCN(CCCNC(=O)Nc3ccc(C)cc3)CC2)c1	bIAP activator 2.2
COc1c(C(=O)Nc2ccc(Cc3ccncc3)cc2)ccc2ccccc12	none
CCCCCCOc1ccc(C(=O)NCCCn2ccnc2)cc1	bIAP activator 2
CN(C)CCNC(=S)Nc1ccc(-c2nc3ccccc3[nH]2)cc1	none
S=C(NCc1ccc(Cl)cc1)Nc1ccccc1	none
COc1ccccc1-c1cc(C(=O)N2CCN(S(=O)(=O)c3ccc(C)cc3)CC2)[nH]n1	mIAP activ 2.3 (no result: bIAP activator, bIAP inh)
Cc1cccc(N=Cc2cc3c(cc2[N+](=O)[O-])OCO3)c1	none
COc1cc(NC(=O)CN(c2cc(C)cc(C)c2)S(=O)(=O)c2c(C)noc2C)cc(OC)c1	mIAP activ 3
CCc1cc(Cn2nc(-c3ccccc3)cc2C(=O)NCc2cccs2)on1	mIAP activ 3.6 (no result: bIAP activator, bIAP inh)
O=C(c1ccc2nc(-c3ccco3)c(-c3ccco3)nc2c1)N1CCN(c2ccccc2)CC1	none
CCOC(=O)c1c(-c2ccc(C)o2)csc1NC(=O)CN1CCCCC1	none
O=C(/C=C/c1ccc([N+](=O)[O-])cc1)NCc1cccs1	bIAP activator 4.9
CC(=O)N(C)c1ccc(NC(=O)C(Sc2ccccc2)c2ccccc2)cc1 (configuration not stated)	bIAP activator 2.2
O=C(NC1CCN(C(=O)Nc2cccc(Cl)c2)CC1)C1CCCCC1	none (no result: bIAP activator, bIAP inh)
COc1ccc(C2Nc3ccc4ccccc4c3-c3c2c(=O)oc2ccccc32)cc1 (configuration not stated)	bIAP activator 3.5
Cc1ccc(SCC(=O)N/N=C/c2ccco2)cc1	none (no result: bIAP activator, bIAP inh)
O=C(Nc1ccccc1C(=O)NC(Cc1ccccc1)C(=O)NC1CCCCCC1)c1ccccc1 (configuration not stated)	mIAP activ 2.3
